Experimental data as given in PubChem BioAssay AID809 (SRMLSC, 2007).
The source made the active and inactive calls.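 The calls were made as follows: active = EC50 for reversing nicotinamide-shortened yeast lifespan at or below a set limit; inactive = EC50 above that limit.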

Tested on: S. cerevisiae DeaD BB579, nicotinamide rescue growth, OD615 48 h
Assay: BB579 yeast growth restoration under nicotinamide – S. cerevisiae, yeast lifespan extension project, dose response (AID 809)
How it was run: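 System: S. cerevisiae DeaD strain BB579 / Medium: Glucose-containing restrictive synthetic medium (CSMM-D), shifted from galactose / Schedule: 4 h pre-incubation, 48 h exposure at 30 °C / Technique: optical density at 615 nm (absorbance) / Read-out: culture growth as lifespan proxy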

Row | SMILES | EC50
1 | O=C(O)c1c[nH]c(=S)n1-c1ccc(F)cc1 | > 10 µM (inactive)
2 | CN(C)CC(C(=O)c1ccccc1)c1ccccc1 (configuration not stated) | 6.36 µM
3 | O=[N+]([O-])c1c(C(Cl)Cl)nn(-c2ccccc2)c1N1CCCC1 | 7.47 µM
4 | O=C(Oc1ccc2c(c1)OCO2)C12CC3CC(CC(C3)C1)C2 | > 10 µM (inactive)
5 | O=C(/C(=C/c1ccccc1)n1cncn1)c1ccc(Cl)cc1Cl | 1.07 µM
6 | O=C1c2ccccc2C(Nc2ccc3c(c2)OCCO3)N1c1ccccn1 (configuration not stated) | > 10 µM (inactive)
7 | O=C(Nc1ccc(S(=O)(=O)N2CCc3ccccc3C2)cc1)c1ccccc1 | > 10 µM (inactive)
8 | N=c1c2c(-c3ccccc3)c(-c3ccccc3)n(Cc3ccco3)c2ncn1CCCn1ccnc1 | 9.85 µM
9 | Cc1ccc(OCC(=O)c2c(O)c3ccccc3oc2=O)cc1C | 8.97 µM
10 | O=C(NCc1ccc(Cl)cc1)c1ccccc1CCc1ccccc1 | 7.94 µM
11 | Cc1ccc(C(=O)c2no[n+]([O-])c2C(=O)c2ccc(C)cc2)cc1 | > 10 µM (inactive)
12 | CCOC(=O)c1nnn(-c2nonc2N)c1CN1CCc2ccccc2C1 | 9.77 µM
13 | CCCN1C(=O)/C(=C/c2ccncc2)SC1=S | 6.93 µM
14 | Cc1nonc1NC(=O)CSc1nc(C2CCCCC2)nc2ccccc12 | > 10 µM (inactive)
15 | CCC(=O)N1CCN(CCN=CC2=C(O)CC(c3cccs3)CC2=O)CC1 (configuration not stated) | 9.98 µM
16 | Fc1cccc2sc(Nc3nnc(-c4ccccc4)o3)nc12 | 3.02 µM
17 | Fc1cccc2sc(Nc3nnc(-c4ccco4)o3)nc12 | 0.24 µM
18 | CS(=O)(=O)c1nc(-c2cccs2)cc(C(F)(F)F)n1 | 3.91 µM
19 | c1cncc(-c2nn[nH]n2)c1 | > 10 µM (inactive)
20 | Oc1ccc2ccccc2c1C=Nc1ccc(N2CCOCC2)cc1 | > 10 µM (inactive)
21 | Cc1cc(C)nc(SCc2cc(=O)c(OC(=O)c3ccco3)co2)n1 | > 10 µM (inactive)
22 | CCCn1c(C)cc(C(=O)COc2ncnc3sccc23)c1C | 5.05 µM

Row | SMILES | EC50
23 | CN1C(=O)NC(c2ccc(O)cc2)C(C(=O)c2cccs2)C1(O)C(F)(F)F (configuration not stated) | > 10 µM (inactive)
24 | C=CCn1c(-c2ccc(OC)cc2)csc1=Nc1c(C)n(C)n(-c2ccccc2)c1=O | > 10 µM (inactive)
25 | Oc1ccc(Br)cc1C=Nc1ccc2[nH]ncc2c1 | > 10 µM (inactive)
26 | O=C1CC(c2ccccc2)CC(O)=C1C=NCCN1CCNCC1 (configuration not stated) | > 10 µM (inactive)
27 | CCSc1nnc(NC(=O)CSc2nc(C)cc(C)n2)s1 | > 10 µM (inactive)
28 | O=C1CC(c2ccccc2)CC(O)=C1C=NCCN1CCN(C(=O)Cc2ccccc2)CC1 (configuration not stated) | 6.72 µM
29 | N#CSCC(=O)N1c2ccccc2CCc2ccccc21 | 8.69 µM
30 | CCN1C(=O)/C(=C/N(C(C)=O)c2ccccc2)N(c2ccccc2)C1=S | > 10 µM (inactive)
31 | O=C(CCN1CCCCCC1)Nc1ccc(F)cc1 | > 10 µM (inactive)
32 | C=C(C(=O)c1ccccc1)C(C)CC(=O)c1ccccc1 (configuration not stated) | 6.42 µM
33 | CCOC(=O)/C(=C\c1cn(C)c2ccccc12)[N+](=O)[O-] | 3.11 µM
34 | CCOC(=O)c1[nH]nc(C(=O)c2ccc(Br)cc2)c1O | 5.89 µM
35 | Cc1nc2c(=O)n(C)c(=O)n(C)c2nc1Cl | 1.72 µM
36 | CC(C)OCCCNS(=O)(=O)c1ccc2ccccc2c1 | > 10 µM (inactive)
37 | O=S(=O)(Nc1nc2ccccc2nc1Cl)c1ccc2ccccc2c1 | 7.25 µM
38 | Cc1cc(C)nc(SCc2cc(=O)c(OC(=O)c3ccc(Br)o3)co2)n1 | 3.26 µM
39 | COc1ccccc1-c1c(C)oc2cc(OC(=O)c3ccco3)ccc2c1=O | > 10 µM (inactive)
40 | CC(C)C(c1nnnn1Cc1ccccc1)N1CCN(Cc2ccc3c(c2)OCO3)CC1 (configuration not stated) | > 10 µM (inactive)
41 | O=C(O)CCCCCN1C(=O)/C(=C\c2ccncc2)SC1=S | > 10 µM (inactive)
42 | O=C(Oc1cc(=O)n2ccccc2n1)c1ccccc1 | 7.19 µM
43 | O=C(CCl)c1ccc(Cc2ncc(C(F)(F)F)cc2Cl)s1 | 3.83 µM
44 | O=C1/C(=C\c2cccnc2)CN(Cc2ccccc2)C/C1=C\c1cccnc1 | 9.63 µM

Row | SMILES | EC50
45 | CCCCCSc1nc2c(c(=O)[nH]c(=O)n2C)n1C | > 10 µM (inactive)
46 | CCc1ccc2nc(N3C(=O)C(O)=C(C(=O)c4ccco4)C3c3cccs3)sc2c1 (configuration not stated) | 9.41 µM
47 | Cc1ccnc(SCc2cc(=O)c(OC(=O)c3ccco3)co2)n1 | 8.45 µM
48 | O=[N+]([O-])c1cc(S(=O)(=O)N2CCCCCC2)ccc1F | 5.18 µM
49 | CN(c1ccccc1)c1nc2ccsc2c(=O)s1 | > 10 µM (inactive)
50 | O=C1c2ccccc2NC(c2cnc3ccccc3n2)N1O (configuration not stated) | 1.42 µM
51 | COc1ccc(-c2noc(CSc3nnc(-c4ccncc4)n3-c3ccc(F)cc3)n2)cc1OC | > 10 µM (inactive)
52 | CCOC(=O)CSC1=NC(=O)/C(=C/c2ccc(OC)cc2)S1 | 6.43 µM
53 | Cc1ccc(S(=O)(=O)Nc2ccccc2/C=N/c2nc3ccccc3n2C(C)C)cc1 | > 10 µM (inactive)
54 | CCCCSc1[nH]c(=O)c(C(=O)OCC)cc1C#N | 6.45 µM
55 | COc1cc(/C=c2\sc3nc(-c4ccncc4)nn3c2=O)ccc1OC(C)=O | > 10 µM (inactive)
56 | COc1cccc(/C=C/C(=O)c2c(O)cc(C)oc2=O)c1O | > 10 µM (inactive)
57 | CCCC(=Nc1ccc(N)cc1)C1=C(O)C(C(=O)OC)C(C)(C)CC1=O (configuration not stated) | 8.85 µM
58 | Cc1ccc(C(=O)OC2=CC(=O)CC(C)(C)C2)cc1 | 2.94 µM
59 | Cc1ccc(/C(O)=C2\C(=O)C(=O)N(c3cc(C)on3)C2c2cccc(Cl)c2)cc1 (configuration not stated) | 9.72 µM
60 | CCOC(=O)C(=Cc1ccc(F)cc1)C(=O)OCC | 6.7 µM
61 | CC(=O)Oc1c(C(=O)c2nnc(C)o2)c(=O)n(C)c2ccccc12 | > 10 µM (inactive)
62 | CCOc1ccc(/C=C2/C(=O)NC(=O)N(CCc3ccc(F)cc3)C2=O)cc1 | > 10 µM (inactive)
63 | C/C(=N\NC(=O)c1cccnc1)c1c(O)cc(C)oc1=O | > 10 µM (inactive)
64 | Cc1ccc(C(=O)C2C(=O)c3ccccc3C2=O)cc1 | 3.68 µM
65 | CCCC[n+]1c(-c2ccc(Cl)cc2Cl)csc1Nc1ccccc1 | > 10 µM (inactive)
66 | COc1cc(/C=C/C(=O)c2c(O)cc(C)oc2=O)cc(OC)c1O | > 10 µM (inactive)

Row | SMILES | EC50
67 | Nc1cccc2c1C(=O)N(C(=O)c1ccc(Cl)c(S(=O)(=O)N3CCCCCC3)c1)C2=O | 7.66 µM
68 | CC[n+]1c(/C=C2\C=C(C)CC(C)(C)C2)sc2ccccc21 | > 10 µM (inactive)
69 | Cc1cc(NS(=O)(=O)c2ccc(CC(C)C)cc2)no1 | 6.25 µM
70 | CCOC(=O)C1=C(C)Nc2nc(=S)[nH]n2C1c1ccc(Cl)cc1 (configuration not stated) | 5.46 µM
71 | CC(C)c1nnc(NC(=O)c2c(O)c3cccc4c3n(c2=O)CCC4)s1 | 4.31 µM
72 | CC(C)(C)C1CCc2[nH]nc(C(=O)O)c2C1 (configuration not stated) | 1.2 µM
73 | O=c1c(-c2ccc(Cl)cc2)[n+]([O-])c2ccccc2n1OCc1ccccn1 | > 10 µM (inactive)
74 | Cc1ccnc(N=Cc2c(O)ccc3oc4c(c23)CCCC4)c1 | 8.47 µM
75 | CCn1ccc(C(=O)Nc2ccc(S(=O)(=O)Nc3ccccc3OC)cc2)n1 | > 10 µM (inactive)
76 | O=C1C(=C(O)c2ccccc2)C(=O)c2ccccc21 | > 10 µM (inactive)
77 | CCc1[nH]nc2c1C(c1ccc(Br)s1)C(C#N)=C(N)O2 (configuration not stated) | 9.31 µM
78 | Cc1ccc(N2NC(=O)/C(=C\c3cc4c(cc3[N+](=O)[O-])OCO4)C2=O)cc1C | > 10 µM (inactive)
79 | O=C1/C(=N/n2cnnc2)c2ccccc2N1Cc1ccccc1 | 9.61 µM
80 | CC1CCCCN1C(=S)Nc1ccc2nc3n(c(=O)c2c1)CCCCC3 (configuration not stated) | 8.72 µM
81 | O=C(Nc1scc(-c2cccs2)c1C(=O)O)c1cccs1 | 6.7 µM
82 | CC(C)(C)C(=O)/C(=C/c1cccc([N+](=O)[O-])c1)n1cncn1 | 3.73 µM
83 | CC1(C)Cc2ccccc2-c2nnc(SCC(=O)Nc3ccc4c(c3)OCO4)n21 | > 10 µM (inactive)
84 | CCCc1nc2c(c(=O)c3ccccc3n2C)c(=O)n1C1CCCCCC1 | > 10 µM (inactive)
85 | COc1ccc(O)c(C(=O)c2cc(C#N)c(=O)n(CC3CCCO3)c2)c1 (configuration not stated) | 8.21 µM
86 | C=C(CC)C(=O)c1ccc(OCC(=O)O)c(Cl)c1Cl | 7.07 µM
87 | COc1ccc(C(C)NC(=O)c2ccccc2)cc1 (configuration not stated) | > 10 µM (inactive)
88 | CC1CC(C)CN(S(=O)(=O)c2cccc(C(=O)N3C(=O)c4cccc(N)c4C3=O)c2)C1 (configuration not stated) | 4.71 µM

Row | SMILES | EC50
89 | O=c1c2[nH]c3ccccc3c2ncn1Cc1ccco1 | > 10 µM (inactive)
90 | O=c1[nH]c2ccccc2nc1Cc1ccccc1 | > 10 µM (inactive)
91 | O=S1(=O)C=C(Sc2nnc(-c3ccccc3)o2)c2ccccc21 | 9.27 µM
92 | CCn1ncc(/C=N/NC(=O)c2ccc3c(c2)OCO3)c1C | > 10 µM (inactive)
93 | COc1ccccc1N(CN1CCCC1=O)C(=O)c1c(F)cccc1F | > 10 µM (inactive)
94 | CCOC(=O)C1CCN(C(c2cc3ccc(C)c(C)c3[nH]c2=O)c2nnnn2C2CCCCC2)CC1 (configuration not stated) | > 10 µM (inactive)
95 | CCCCCCCC(=O)N/N=C(/C)c1c(O)cc(C)oc1=O | > 10 µM (inactive)
96 | C=C(C(=O)c1ccccc1)C(CC(=O)c1ccccc1)c1ccccc1 (configuration not stated) | 8.08 µM
97 | CCC(=NCCc1c(C)[nH]c2ccc(C)cc12)C1=C(O)CC(c2ccccc2)CC1=O (configuration not stated) | 5.08 µM
98 | COC(=O)c1cc(OC)c(OC)cc1NC(=S)Nc1cccc(C(C)=O)c1 | > 10 µM (inactive)
99 | C=CCN(CC=C)S(=O)(=O)c1ccc2nc(NC(=O)C(C)C)sc2c1 | > 10 µM (inactive)
100 | COc1cc(OC)cc(-c2nc3ccccc3c(=O)n2OC(=O)c2ccc(C)c(C)c2)c1 | 8.74 µM
101 | N#Cc1c(-c2ccccc2)c(-c2ccccc2)nn(CC(=O)NNC(=O)Nc2ccccc2)c1=O | > 10 µM (inactive)
102 | NC(=S)N/N=C/c1coc2cc(Cl)ccc2c1=O | 4.87 µM
103 | Cc1ccc(/C=C2/C(=O)NC(=O)N(CCc3ccc(F)cc3)C2=O)o1 | > 10 µM (inactive)
104 | O=C(/C=C/c1ccccc1)Nc1ncn[nH]1 | > 10 µM (inactive)
105 | C/C(=N\NC(=O)c1cccc(Cl)c1)C1C(=O)c2ccccc2C1=O | > 10 µM (inactive)
106 | CS(=O)(=O)c1nc(-c2ccccc2)cc(C(F)(F)F)n1 | 3.32 µM
107 | COc1ccc(CCN2C(=O)C(O)=C(C(=O)c3ccco3)C2c2cccs2)cc1OC (configuration not stated) | 8.94 µM
